Measured values from ChEMBL document CHEMBL1127811, “Inhibitors of cholesterol biosynthesis. 2. Hypocholesterolemic and antioxidant activities of benzopyran and tetrahydronaphthalene analogues of the tocotrienols” (J Med Chem, 1994).

Columns and labels:
HepG2 = assay: In vitro inhibition of cholesterol biosynthesis in Hep G2 cells; format: functional, Homo sapiens; design: concentration or dose not given beside the values
Procedure, shortened: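 HepG2 human hepatoma cells incubated 4 h with compound at 10 μM, DMSO vehicle controls. Mean % inhibition vs controls, SD ≤ ±10%, n ≥ 8.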

Gallus gallus [1] = species: Gallus gallus; assay: (§1) Hypocholesterolemic activity in 6-week old male mormocholesterolemic chickens using experiment 4; format: functional
Procedure, shortened: (§2)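 Male chickens, 6 weeks old. Test compound mixed at 50 ppm into a corn-soybean control diet; controls get the diet alone. After the feeding period, birds are fasted 36 h and refed 48 h before sacrifice. Serum total, LDL and HDL cholesterol (mg/100 mL) and triglycerides measured; expressed as mean ± SD and percent of control, n = 6–12 per group.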

Gallus gallus [2] = species: Gallus gallus; assay: as §1; format: functional; remark: listed apart in the source
Procedure, shortened: (§3)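 Six-week-old male chickens fed corn-soybean control diet with test compound at 50 ppm. Birds fasted 36 h, then refed 48 h before sacrifice. Serum total, LDL and HDL cholesterol and triglycerides measured (mg/100 mL), HDL/total ratio computed. Means ± SD, n = 6–12 per group, also as % of control. Significance p < 0.01 within each study.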

[3] = LDL oxidation assay as spectrophotometric determination of TBARS; format: functional
Procedure, shortened: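 LDL (0.5 mg/mL protein stock) in saline/20 mM HEPES with drug in ethanol, oxidised by CuSO4 (4 × 10⁻⁴ M stock), 37 °C, 5 h, in duplicate. Stopped with EDTA; TCA/TBA added, boiled 30 min, A535 read. Malonaldehyde equivalents from tetramethoxypropane standard curve. IC50 = concentration inhibiting 50% TBARS vs ethanol controls.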

Gallus gallus [4] = species: Gallus gallus; assay: Ratio of HDL/total cholesterol value; format: functional; procedure, shortened: as §3
[5] = target: T1, 3-hydroxy-3-methylglutaryl-coenzyme A reductase (Homo sapiens) (UniProt P04035); assay: In vitro suppression of HMG-CoA reductase (HMGR) in Hep G2 cells; format: cell-based; design: concentration or dose not given beside the values; settings: HepG2, concentration not given here
T1 sequence (whole entry): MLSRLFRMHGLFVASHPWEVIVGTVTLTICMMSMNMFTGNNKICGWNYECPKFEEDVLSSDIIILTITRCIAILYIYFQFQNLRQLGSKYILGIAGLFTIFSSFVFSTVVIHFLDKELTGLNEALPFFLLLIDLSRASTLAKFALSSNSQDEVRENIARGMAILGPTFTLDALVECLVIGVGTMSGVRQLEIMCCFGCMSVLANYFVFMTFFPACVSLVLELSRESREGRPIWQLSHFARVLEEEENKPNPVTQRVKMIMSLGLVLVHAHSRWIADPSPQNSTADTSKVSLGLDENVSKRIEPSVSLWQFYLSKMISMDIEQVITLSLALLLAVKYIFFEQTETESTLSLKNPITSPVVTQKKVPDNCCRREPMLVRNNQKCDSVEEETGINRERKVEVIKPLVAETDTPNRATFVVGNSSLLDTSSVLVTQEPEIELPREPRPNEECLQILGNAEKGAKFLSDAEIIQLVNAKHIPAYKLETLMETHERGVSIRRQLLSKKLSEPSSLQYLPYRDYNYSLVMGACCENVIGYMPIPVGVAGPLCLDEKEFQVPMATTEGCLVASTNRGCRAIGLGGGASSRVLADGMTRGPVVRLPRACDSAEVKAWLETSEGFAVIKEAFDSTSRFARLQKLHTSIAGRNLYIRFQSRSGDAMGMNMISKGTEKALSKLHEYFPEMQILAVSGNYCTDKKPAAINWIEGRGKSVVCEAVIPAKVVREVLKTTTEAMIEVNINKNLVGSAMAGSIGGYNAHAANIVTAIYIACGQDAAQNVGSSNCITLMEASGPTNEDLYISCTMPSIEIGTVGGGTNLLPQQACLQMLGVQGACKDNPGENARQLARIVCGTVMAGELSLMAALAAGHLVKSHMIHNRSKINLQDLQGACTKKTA
Procedure, shortened: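 HepG2 cells treated 4 h with compound at 10 μM, DMSO vehicle controls. HMG-CoA reductase activity assayed in microsomal fraction isolated at end of incubation. Mean % suppression vs controls, SD ≤ ±10%, n ≥ 8.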

[6] = Compound oxidation potential using cyclic voltametry; format: ADME
Gallus gallus [7] = species: Gallus gallus; assay: (§4) Hypocholesterolemic activity in 6-week old male mormocholesterolemic chickens using experiment 3; format: functional; procedure, shortened: as §2
Gallus gallus [8] = species: Gallus gallus; assay: as §4; format: functional; procedure, shortened: as §3; remark: listed apart in the source
Gallus gallus [9] = species: Gallus gallus; assay: Hypocholesterolemic activity in 6-week old male mormocholesterolemic chickens using experiment 2; format: functional; procedure, shortened: as §3

SMILES | Inhibition (HepG2) [%] | IC50 [3] [nM] | Potential [6] | also measured
CC(C)=CCC/C(C)=C\CCC1(C)CCc2cc(O)ccc2O1 (configuration not stated) | 55 | 2000 |  | LDL cholesterol (Gallus gallus [1]): 39 mg 100ml-1; HDL cholesterol (Gallus gallus [2]): 94 mg 100ml-1; Total cholesterol (Gallus gallus [2]): 142 mg 100ml-1; Triglycerides (Gallus gallus [2]): 67 mg 100ml-1; Ratio (Gallus gallus [4]): 0.66; inhibition [5]: 39%
CC(C)=CCC/C(C)=C/CC/C(C)=C/CCC1(C)CCc2cc(F)ccc2O1 (configuration not stated) | 35 |  |  | 
CCCCCCCC/C=C/CCCCCCCC1(C)CCc2cc(O)c(C)c(C)c2O1 (configuration not stated) | 10 |  |  | 
CC(C)=CCC/C(C)=C/CC/C(C)=C/CCc1oc2c(C)c(C)c(O)cc2c(=O)c1O | 61 |  | 1.2 | 
CC(C)=CCC/C(C)=C/CC/C(C)=C/CCC1(C)CCc2ccc(O)c(O)c2O1 (configuration not stated) | 27 |  | 1.26 | 
CCCCCCCCCCCCCC1(C)CCc2cc(O)c(C)c(C)c2O1 (configuration not stated) | 16 |  |  | 
CC(C)=CCC/C(C)=C/CC/C(C)=C/CCC1(C)CC(O)c2cc(O)c(C)c(C)c2O1 (configuration not stated) | 56 |  | 0.96 | 
CC(C)=CCC/C(C)=C/CC/C(C)=C/CCC1(C)CCc2c(C)c(O)cc(C)c2O1 (configuration not stated) | 43 | 7000 | 1.05 | inhibition [5]: 21%
CC(C)=CCC/C(C)=C/CCC1(C)CCc2c(O)cc(N3CCCC3)cc2O1 (configuration not stated) | 54 | 4000 |  | 
CCCCC/C=C\C/C=C\CCCCCCCC1(C)CCc2cc(O)c(C)c(C)c2O1 (configuration not stated) | 18 |  |  | 
CC(C)=CCC/C(C)=C/CC/C(C)=C/CCC1CCc2cc(O)ccc2C1 (configuration not stated) | 40 |  |  | LDL cholesterol (Gallus gallus [7]): 57 mg 100ml-1; Ratio (Gallus gallus [4]): 0.62; HDL cholesterol (Gallus gallus [8]): 94 mg 100ml-1; Total cholesterol (Gallus gallus [8]): 152 mg 100ml-1; Triglycerides (Gallus gallus [8]): 76 mg 100ml-1
CCCCC/C=C\C/C=C\C/C=C\CCCCC1(C)CCc2cc(O)c(C)c(C)c2O1 (configuration not stated) | 22 |  |  | 
CC(C)=CCC/C(C)=C/CC/C(C)=C/CCC1(C)CCc2c(cc(C)c(O)c2C)O1 (configuration not stated) | 42 | > 10000 | 1.06 | inhibition [5]: 40%
CC(C)=CCC/C(C)=C/CC/C(C)=C/CCC1(C)CCc2c(O)cccc2O1 (configuration not stated) | 62 |  | 1.27 | 
CC(C)=CCCC1(C)CCc2cc(O)ccc2O1 (configuration not stated) | 35 | 2000 | 1.2 | LDL cholesterol (Gallus gallus [1]): 32 mg 100ml-1; HDL cholesterol (Gallus gallus [2]): 93 mg 100ml-1; Total cholesterol (Gallus gallus [2]): 131 mg 100ml-1; Triglycerides (Gallus gallus [2]): 73 mg 100ml-1; Ratio (Gallus gallus [4]): 0.71
CC(C)=CCC/C(C)=C/CC/C(C)=C/CCC1(C)C=Cc2cc(O)c(C)c(C)c2O1 (configuration not stated) | 69 |  | 0.92 | 
CC(C)=CCC/C(C)=C/CC/C(C)=C/CCC1(C)CCc2ccc(O)cc2O1 (configuration not stated) | 58 | > 10000 | 1.44 | 
CC(C)=CCC/C(C)=C/CC/C=C/CCC1(C)CCc2cc(O)c(C)c(C)c2O1 (configuration not stated) | 68 |  |  | 

SMILES | Inhibition (HepG2) [%] | IC50 [3] [nM] | Potential [6] | also measured
CC(C)=CCC/C(C)=C/CC/C(C)=C/CCc1cc(=O)c2cc(O)c(C)c(C)c2o1 | 71 |  |  | 
CC(=O)Oc1cc2c(c(C)c1C)OC(CC/C=C(\C)CC/C=C(\C)CCC=C(C)C)CC2 (configuration not stated) |  |  |  | LDL cholesterol (Gallus gallus [1]): 44 mg 100ml-1; HDL cholesterol (Gallus gallus [2]): 87 mg 100ml-1; Total cholesterol (Gallus gallus [2]): 139 mg 100ml-1; Triglycerides (Gallus gallus [2]): 67 mg 100ml-1; Ratio (Gallus gallus [4]): 0.63
CC(C)=CCC/C(C)=C/CC/C(C)=C/CCC1(C)CCc2cccc(O)c2O1 (configuration not stated) | 46 |  | 1.24 | 
CC(C)=CCC/C(C)=C/CCC#CCCC1(C)CCc2cc(O)c(C)c(C)c2O1 (configuration not stated) | 81 |  |  | inhibition [5]: 46%
CC(C)=CCC/C(C)=C/CC/C=C\CCC1(C)CCc2cc(O)c(C)c(C)c2O1 (configuration not stated) | 81 |  |  | inhibition [5]: 45%
CC(C)=CCC/C(C)=C/CCC1(C)CCc2cc(O)ccc2O1 (configuration not stated) | 48 | 2000 |  | LDL cholesterol (Gallus gallus [1]): 33 mg 100ml-1; HDL cholesterol (Gallus gallus [2]): 93 mg 100ml-1; Total cholesterol (Gallus gallus [2]): 130 mg 100ml-1; Triglycerides (Gallus gallus [2]): 73 mg 100ml-1; Ratio (Gallus gallus [4]): 0.72; inhibition [5]: 52%
C/C(=C\CCC1(C)CCc2cc(O)c(F)cc2O1)CO (configuration not stated) | 15 | > 10000 |  | 
CC(C)=CCC/C(C)=C/CC/C(C)=C/CCC1(C)CCc2cc(O)cc(C#N)c2O1 (configuration not stated) | 63 |  |  | LDL cholesterol (Gallus gallus [7]): 54 mg 100ml-1; Ratio (Gallus gallus [4]): 0.62; HDL cholesterol (Gallus gallus [8]): 94 mg 100ml-1; Total cholesterol (Gallus gallus [8]): 151 mg 100ml-1; Triglycerides (Gallus gallus [8]): 83 mg 100ml-1
CC(C)=CCC/C(C)=C/CC/C(C)=C/CCC1(C)CCc2cc(O)c(F)cc2O1 (configuration not stated) | 60 | 3000 | 1.21 | inhibition [5]: 33%
CCCCC/C=C/C/C=C/CCCCCCCC1(C)CCc2cc(O)c(C)c(C)c2O1 (configuration not stated) | 17 |  |  | 
CC(C)=CCC/C(C)=C/CC/C(C)=C/CCC1(C)CCc2cc(O)ccc2O1 (configuration not stated) | 62 | 600 | 1.05 | Triglycerides (Gallus gallus [9]): 80 mg 100ml-1; Ratio (Gallus gallus [4]): 0.61; inhibition [5]: 53%
CC(C)=CCC/C(C)=C/CC/C(C)=C/CCC1Oc2c(cc(O)c(C)c2C)C(=O)/C1=N\O (configuration not stated) | 84 |  |  | 
CC(C)=CCC/C(C)=C/CC/C(C)=C/CCC1(C)CCc2cc(C)c(C)cc2O1 (configuration not stated) | 33 |  |  | 
CC(C)=CCC/C(C)=C/CC/C(C)=C/CC/C(C)=C/CCC1(C)CCc2cc(O)c(C)c(C)c2O1 (configuration not stated) | 0 |  |  | 
CC(C)=CCC/C(C)=C/CC/C(C)=C/CCC1(C)CCc2cc(O)c(C(C)(C)C)cc2O1 (configuration not stated) | 38 | 10000 |  | 
CC(C)=CCC/C(C)=C/CC/C(C)=C/CCC1(C)CCc2cc(O)cc(Br)c2O1 (configuration not stated) | 62 |  |  | LDL cholesterol (Gallus gallus [7]): 45 mg 100ml-1; Ratio (Gallus gallus [4]): 0.67; HDL cholesterol (Gallus gallus [8]): 93 mg 100ml-1; Total cholesterol (Gallus gallus [8]): 139 mg 100ml-1; Triglycerides (Gallus gallus [8]): 87 mg 100ml-1
COc1cc2c(c(C)c1C)OC(C)(CC/C=C(\C)CC/C=C(\C)CCC=C(C)C)CC2 (configuration not stated) | 0 |  |  | 
